Measurements: the RNAGym collection of RNA variant scans (doi:10.1126/science.aae0568)
Variants at the floor of the assay were thinned out.

B1: tRNA (parent)
chain: GUUCCGUUGGCGUAAUGGUAACGCGUCUCCCUCCUAAGGAGAAGACUGCGGGUUCGAGUCCCGUACGGAACG

Variants of: B1
Experiment: yeast fitness relative to wild type (ratio to wild type); higher = fitter; tRNA-Arg(CCU), competitive growth, 37 C, YPD
How it was run: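 The tRNA-Arg(CCU) gene variants were made by chemical synthesis with a 3% per-site mutation rate at 69 sites and inserted at the native genomic locus of Saccharomyces cerevisiae. After pooling, the strains were competed in YPD at 37°C for 24 hours in six parallel replicates. Gene amplicons from the start population and each end population were read by 100-nucleotide paired-end sequencing, and Darwinian fitness relative to wild type was taken from genotype frequency changes. Genotypes needed ≥ 100 starting reads, and estimates < 0.5 were set to 0.5.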

| Variant | yeast fitness |
| --- | --- |
| GUUCCGUUGGCGUAAUGGUAACGCGUAUCCCUUCUAAGGAGAACUCUGCCGGUUCGAGUCCCGUACAGAACG | ≤ 0.5 |
| GUUCCGUUGGCGUAAUGGUAACGCGUAUCUCUGCUACGGAGAAGACUGCGGGUUCGUGUCCCGUACGGAACG | ≤ 0.5 |
| GUUCCGUUGGCGUAAUGGUAACGCGUAUCUCUCCUAAGGAGAACACUGCGGGUUCGAGUCCCGUACGGAACG | ≤ 0.5 |
| GUUCCGUUGGCGUAAUGGUAACGCGUAUCCGUCCUAAGGAGAAGACUGCGGGUUCGAGUCCCGUACGGAACG | 0.957 |
| GUUCCGUUGGCGUAAUGGUAACGCGUAUCCCUCCUAAGGAGAAGACUGUGGGUUCGAGUCCCGUACGGAACG | 0.826 |
| GUUCCGUUGGCGUAAUGGUAACGCGUAUCCCUCCUAAGGAGAAGACUGAGGGUUCGAGUCCCGUACGGAACG | 0.749 |
| GUUCCGUUGGCGUAAUGGUAACGCGUAUCCGUCCUAAGGAGAAGACUGCGGGUUCGAGUCUCGUACGGAACG | 0.669 |
| GUUCCGUUGGCGUAAUGGUAACGCGUAUCCGUCCUAAGGAGAAGCCUGCGGGUUUGAGUCCCGUACGGAACG | ≤ 0.5 |
| GUUCCGUUGGCGUAAUGGUAACGCGUAUCCGUCCUAAGGAGAAGACUGCGGGUUCGAGUCCCGUUCGGAGCG | ≤ 0.5 |
| GUUCCGUUGGCGUAAUGGUAACGCGUAUCCCUCUUAAGGAGUAGACUGCCGGUUCGAAUCCCGUACGCGACG | ≤ 0.5 |
| GUUCCGUUGGCGUAAUGGUAACGCGUAUCCCUCUUAAGGAGAAGACUGCGGGUUCGAGUCCUGCACGGAACG | ≤ 0.5 |
| GUUCCGUUGGCGUAAUGGUAACGCGUAUCCCUCAUAAGGAGAAGACUGCGGGUUCGAGUCCCGUACUGCACG | ≤ 0.5 |
| GUUCCGUUGGCGUAAUGGUAACGCGUAUCCUUACUAAGGAGUAGACUGCGGGUUCGAGUCCCGUACAGAACG | ≤ 0.5 |
| GUUCCGUUGGCGUAAUGGUAACGCGUAUCCCUCGUAAAGAGAAGACUGCGGGUUCGAGUCCCCUACGGAACG | ≤ 0.5 |
| GUUCCGUUGGCGUAAUGGUAACGCGUAUCCCUCUUAAGGAGAAGACUGCGGGUUCGAGUCCCGUACGGAACG | 0.598 |
| GUUCCGUUGGCGUAAUGGUAACGCGUAUCCCUCCUAAGGAGAAGAUUGCGGGUUCGAGUCCCGUACGGAUCG | 0.733 |
| GUUCCGUUGGCGUAAUGGUAACGCGUAUCCCUGCUAAGGAGAAGCCUGCGGGUUCGAGUCCCGUACGGAACG | 0.53 |
| GUUCCGUUGGCGUAAUGGUAACGCGUAUCCAUCCUAAGGAGAAGAGUGCGGGUUCGAGUCCCGUACGGAACG | 0.688 |
| GUUCCGUUGGCGUAAUGGUAACGCGUAUCCCUUCUAAGGAGAAGACUGCGGGUUCGAGUCCCGUACGGAACG | 0.799 |

| Variant | yeast fitness |
| --- | --- |
| GUUCCGUUGGCGUAAUGGUAACGCGUAUCCCUGCUAAGGAGAAGACUGCGGGUUCGAGUCCCGUACGGAACG | 0.711 |
| GUUCCGUUGGCGUAAUGGUAACGCGUAUCCCUCCUAAGGAGAAGAUUGCGGGUUCGAGUCCCGUACGGAACG | 1.05 |
| GUUCCGUUGGCGUAAUGGUAACGCGUAUCCCUCCUAAGGAGAAGAAUGCGGGUUCGAGUCCCGUACGGAACG | 0.907 |
| GUUCCGUUGGCGUAAUGGUAACGCGUAUCCCUUCUAAGGAGUAGACUGCGGGUUCGAGUCCCGUACGGAACG | ≤ 0.5 |
| GUUCCGUUGGCGUAAUGGUAACGCGUAUCCCUCCUAAGGAGAAGAUUGCGGAUUCGAGUCCCGUACGGAACG | 0.644 |
| GUUCCGUUGGCGUAAUGGUAACGCGUAUCCCUCCUAAGGAGAAGACUGGGGGAUCGAGUCCAGUACGGAACG | 0.571 |
| GUUCCGUUGGCGUAAUGGUAACGCGUAUCCCUUCUAAGGAGAAGACUGCGGCUUCGAGUCCGGUACGGAACG | 0.579 |
| GUUCCGUUGGCGUAAUGGUAACGCGUAUCCGUCCUAAGGAGAAGACUGCGGGUUCGAGUCCCGUUCGGAACG | 0.679 |
| GUUCCGUUGGCGUAAUGGUAACGCGUAUCCAUCCUAAGGAGAAGACUGCGGGUUCGAGUCCCGUACGGUACG | 0.567 |
| GUUCCGUUGGCGUAAUGGUAACGCGUAUCCCUCUUAAGGAGCAGACUGCGGGGUCGAGUCCCGUACGGAACG | ≤ 0.5 |
| GUUCCGUUGGCGUAAUGGUAACGCGUAUCCAUCCUAAGGAGAAGACUGUGGGUUCGACUCCUGAACGGAACG | ≤ 0.5 |
| GUUCCGUUGGCGUAAUGGUAACGCGUAUCCCUCGUAAGGAGGAGACUGCAGGUUCGAGUCCGGUACGGAACG | ≤ 0.5 |
| GUUCCGUUGGCGUAAUGGUAACGCGUAUCCCUACUAAGGAGUAGACUGCGGGUUCGAGUCCCGUACGGAACG | 0.619 |
| GUUCCGUUGGCGUAAUGGUAACGCGUAUCCAUCCUACGGAGAAGAGUGCGGGUUCGAGUCCCGUACGGAACG | ≤ 0.5 |
| GUUCCGUUGGCGUAAUGGUAACGCGUAUCCGUCCUAAGGAGAAGAUUGCGGGUUCGAGUCCCGUACGGAACG | 0.621 |
| GUUCCGUUGGCGUAAUGGUAACGCGUAUCCCUACUAAGGAGAAGAAUGCGGGUUCGAGUCCCCUACGGAACG | ≤ 0.5 |
| GUUCCGUUGGCGUAAUGGUAACGCGUAUCCAUCCUAAGGAGAAGACUGCGGAUCCGACUCCCGUACGGAGCG | ≤ 0.5 |
| GUUCCGUUGGCGUAAUGGUAACGCGUAUCCCUCGUAAGGGGAAGACUGCGGGUUCGAGUCCCGUGCGGAACG | 0.799 |
| GUUCCGUUGGCGUAAUGGUAACGCGUAUCCGUCCUAAGGAGAAGACUGCGGGUUCGCGUCCCGAACGAAACG | ≤ 0.5 |
